In ChEMBL document CHEMBL1135642, “Synthesis and biological evaluation of 7,8,9,10-tetrahydroimidazo[1,2-c]pyrido[3,4-e]pyrimdin-5(6H)-ones as functionally selective ligands of the benzodiazepine receptor site on the GABA(A) receptor” (J Med Chem, 2002):
pEC50, pKi: −log10 of the molar value.

Experiments:
[1] = target: T1, Gamma-aminobutyric acid receptor subunit alpha-1 (Homo sapiens) (UniProt P14867); test: Maximum percent potentiation against gamma-aminobutyric acid (GABA) A receptor, alpha 1; details: Xenopus laevis
T1 sequence (whole entry): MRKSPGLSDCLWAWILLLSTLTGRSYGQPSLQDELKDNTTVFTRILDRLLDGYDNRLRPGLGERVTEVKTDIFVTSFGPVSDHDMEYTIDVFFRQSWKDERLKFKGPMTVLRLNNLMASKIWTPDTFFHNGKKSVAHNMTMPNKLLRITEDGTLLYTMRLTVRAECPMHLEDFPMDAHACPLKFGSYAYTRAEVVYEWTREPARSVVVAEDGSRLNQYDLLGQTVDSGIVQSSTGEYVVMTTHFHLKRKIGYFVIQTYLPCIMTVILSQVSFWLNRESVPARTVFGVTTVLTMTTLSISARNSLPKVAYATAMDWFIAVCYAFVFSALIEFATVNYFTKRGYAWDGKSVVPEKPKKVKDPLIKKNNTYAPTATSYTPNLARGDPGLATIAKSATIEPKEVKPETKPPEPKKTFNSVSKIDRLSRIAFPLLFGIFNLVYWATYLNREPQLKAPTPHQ
Method in brief: (§1)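 Xenopus laevis oocytes were injected with human cRNA for the α, β and γ subunits needed to express each receptor subtype (α1, α2, α3 or α5). Electrophysiological recording was used to read potentiation, and the effective concentration and maximal percent potentiation were derived from it.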

[2] = target: T2, Gamma-aminobutyric acid receptor subunit alpha-5 (Homo sapiens) (UniProt P31644); test: Maximum percent potentiation against gamma-aminobutyric acid (GABA) A receptor, alpha 5; details: Xenopus laevis; method in brief: as §1
T2 sequence (whole entry): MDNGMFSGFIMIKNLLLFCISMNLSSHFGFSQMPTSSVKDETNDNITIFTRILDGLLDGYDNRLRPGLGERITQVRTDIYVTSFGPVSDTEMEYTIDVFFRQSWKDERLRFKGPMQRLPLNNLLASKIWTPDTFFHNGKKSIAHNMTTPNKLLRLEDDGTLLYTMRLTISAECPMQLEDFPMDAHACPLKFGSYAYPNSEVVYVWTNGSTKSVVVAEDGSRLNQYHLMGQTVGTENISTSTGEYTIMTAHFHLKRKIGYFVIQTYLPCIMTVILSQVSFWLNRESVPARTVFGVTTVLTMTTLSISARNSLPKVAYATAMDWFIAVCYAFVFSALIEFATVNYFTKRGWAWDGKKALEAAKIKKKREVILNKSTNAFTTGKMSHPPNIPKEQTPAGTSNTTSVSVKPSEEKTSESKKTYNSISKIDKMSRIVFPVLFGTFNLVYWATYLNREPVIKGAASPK

[3] = target: T3, Gamma-aminobutyric acid receptor subunit alpha-3 (Homo sapiens) (UniProt P34903); test: Maximum percent potentiation against gamma-aminobutyric acid (GABA) A receptor, alpha 3; details: Xenopus laevis; method in brief: as §1
T3 sequence (whole entry): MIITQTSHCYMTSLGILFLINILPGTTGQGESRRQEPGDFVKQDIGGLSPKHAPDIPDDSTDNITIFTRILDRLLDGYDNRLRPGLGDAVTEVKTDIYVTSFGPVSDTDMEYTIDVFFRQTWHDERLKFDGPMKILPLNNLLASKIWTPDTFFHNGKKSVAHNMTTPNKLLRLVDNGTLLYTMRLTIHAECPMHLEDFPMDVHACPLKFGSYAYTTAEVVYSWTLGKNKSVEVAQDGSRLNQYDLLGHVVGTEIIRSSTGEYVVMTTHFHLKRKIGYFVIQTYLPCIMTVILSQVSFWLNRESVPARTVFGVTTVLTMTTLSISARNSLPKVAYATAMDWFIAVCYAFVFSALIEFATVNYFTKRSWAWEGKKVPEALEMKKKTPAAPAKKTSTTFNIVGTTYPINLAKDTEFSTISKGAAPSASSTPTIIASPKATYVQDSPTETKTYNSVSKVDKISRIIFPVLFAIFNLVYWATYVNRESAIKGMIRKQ

[4] = target: T4, Gamma-aminobutyric acid receptor subunit alpha-2 (Homo sapiens) (UniProt P47869); test: Maximum percent potentiation against gamma-aminobutyric acid (GABA) A receptor, alpha 2; details: Xenopus laevis; method in brief: as §1
T4 sequence (whole entry): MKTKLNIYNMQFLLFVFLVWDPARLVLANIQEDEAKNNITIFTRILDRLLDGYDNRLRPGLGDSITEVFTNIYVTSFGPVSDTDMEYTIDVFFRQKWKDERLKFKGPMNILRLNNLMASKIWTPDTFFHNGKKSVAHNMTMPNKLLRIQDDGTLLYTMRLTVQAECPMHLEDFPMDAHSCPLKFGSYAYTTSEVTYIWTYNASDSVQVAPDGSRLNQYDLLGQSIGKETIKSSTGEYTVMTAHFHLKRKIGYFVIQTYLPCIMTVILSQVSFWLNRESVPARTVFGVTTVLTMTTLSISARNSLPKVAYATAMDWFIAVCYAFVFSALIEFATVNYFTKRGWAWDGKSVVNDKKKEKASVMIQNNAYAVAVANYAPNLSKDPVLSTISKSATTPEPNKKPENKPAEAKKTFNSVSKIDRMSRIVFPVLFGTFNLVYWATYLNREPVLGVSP

[5] = target: GABA-A receptor; anion channel; test: Binding affinity was determined by displacement of [3H]flumazenil from rat cortex homogenates; type: functional
Method in brief: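 Displacement of [3H]flumazenil from rat cortex homogenates. Values are averages (±SD); some analogues were run once as a single set of triplicates. NA means an IC50 was not achieved at the highest dose tested.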

[6] = target: T5, Gamma-aminobutyric acid receptor subunit alpha-5 (Homo sapiens, UniProt P31644); test: Effective concentration against Gamma-aminobutyric acid A receptor, alpha 5; set-up: species or system Xenopus laevis; method in brief: as §1
T5 sequence (P31644 whole entry): T2 sequence (whole entry)

[7] = target: T6, Gamma-aminobutyric acid receptor subunit alpha-1 (Homo sapiens, UniProt P14867); test: Effective concentration against gamma-aminobutyric acid (GABA) A receptor, alpha 1; set-up: species or system Xenopus laevis; method in brief: as §1
T6 sequence (P14867 whole entry): T1 sequence (whole entry)

[8] = target: T7, Gamma-aminobutyric acid receptor subunit alpha-2 (Homo sapiens, UniProt P47869); test: Effective concentration against gamma-aminobutyric acid (GABA) A receptor, alpha 2; set-up: species or system Xenopus laevis; method in brief: as §1
T7 sequence (P47869 whole entry): T4 sequence (whole entry)

[9] = target: T8, Gamma-aminobutyric acid receptor subunit alpha-3 (Homo sapiens, UniProt P34903); test: Effective concentration against gamma-aminobutyric acid (GABA) A receptor, alpha 3; set-up: species or system Xenopus laevis; method in brief: as §1
T8 sequence (P34903 whole entry): T3 sequence (whole entry)

Oc1nc2c(c3nc(-c4ccccc4F)cn13)CN(Cc1c[nH]cn1)CC2
Activity [1]: 40% | Activity [2]: 44% | Activity [3]: 49% | Activity [4]: 58%

O=C(c1ccncc1)N1CCc2nc(O)n3cc(-c4ccccc4F)nc3c2C1
pKi [5]: 6.91

O=c1[nH]c2c(c3nc(-c4ccccc4F)cn13)CN(Cc1cnc[nH]1)CC2
pEC50 [6]: 6.36 | pKi [5]: 8.00 | pEC50 [7]: 6.93 | pEC50 [8]: 6.34 | pEC50 [9]: 6.37

Oc1nc2c(c3nc(-c4ccccc4F)cn13)CN(c1ncccn1)CC2
pKi [5]: 6.88 | pEC50 [8]: 7.08 | Activity [1]: 0% | Activity [2]: 0% | Activity [3]: 35% | Activity [4]: 44% | pEC50 [9]: 6.93

O=c1[nH]c2c(c3nc(-c4cccc(F)c4)cn13)CN(Cc1ccccc1)CC2
pKi [5]: 7.95 | pEC50 [7]: 6.92 | pEC50 [8]: 6.81

CC(C)N1CCc2nc(O)n3cc(-c4ccccc4F)nc3c2C1
pKi [5]: 7.29

Oc1nc2c(c3nc(-c4ccc(F)cc4F)cn13)CN(Cc1ccccc1)CC2
Activity [1]: 63% | Activity [2]: 30% | Activity [3]: 95% | Activity [4]: 184%

CC(c1ccccc1)N1CCc2nc(O)n3cc(-c4ccccc4F)nc3c2C1 (stereo not given)
pKi [5]: 8.54

Oc1nc2c(c3nc(-c4ccccc4F)cn13)CN(Cc1ccccc1)CC2
Activity [1]: 56% | Activity [2]: 31% | Activity [3]: 120% | Activity [4]: 76%

CCC(=O)N1CCc2nc(O)n3cc(-c4ccccc4F)nc3c2C1
pKi [5]: 6.67 | pEC50 [7]: 7.02 | pEC50 [8]: 6.96 | Activity [1]: 12% | Activity [2]: 0% | Activity [3]: 9% | Activity [4]: 22% | pEC50 [9]: 6.94

Oc1nc2c(c3nc(-c4cc(F)ccc4F)cn13)CN(Cc1ccccc1)CC2
pEC50 [7]: 7.44 | pEC50 [8]: 6.73 | Activity [1]: 59% | Activity [4]: 82%

COc1ccc(-c2cn3c(O)nc4c(c3n2)CN(Cc2ccccc2)CC4)c(F)c1
pKi [5]: 9.22

O=c1[nH]c2c(c3nc(-c4ccc(F)cc4)cn13)CN(Cc1ccccc1)CC2
pKi [5]: 7.68 | pEC50 [7]: 6.87 | pEC50 [8]: 6.61

Oc1nc2c(c3nc(-c4ccc(Cl)cc4)cn13)CN(Cc1ccccc1)CC2
pKi [5]: 6.92

O=C(Cc1ccccc1)N1CCc2nc(O)n3cc(-c4ccccc4F)nc3c2C1
pKi [5]: 6.41

COc1cccc(-c2cn3c(O)nc4c(c3n2)CN(Cc2ccccc2)CC4)c1
Activity [1]: 123% | Activity [4]: 115%

O=C(c1cccnc1)N1CCc2nc(O)n3cc(-c4ccccc4F)nc3c2C1
pKi [5]: 7.04

CC(c1ccccc1F)N1CCc2nc(O)n3cc(-c4ccccc4F)nc3c2C1 (stereo not given)
pKi [5]: 8.77

CCCCOC(=O)N1CCc2nc(O)n3cc(-c4ccccc4F)nc3c2C1
pKi [5]: 6.64

CCCC(=O)N1CCc2nc(O)n3cc(-c4ccccc4F)nc3c2C1
pKi [5]: 6.58

COc1ccc(-c2cn3c(O)nc4c(c3n2)CN(C)CC4)cc1
pKi [5]: 6.62

Oc1nc2c(c3nc(-c4ccccc4F)cn13)CN(CCc1ccccc1)CC2
pKi [5]: 7.08

COc1cccc(-c2cn3c(=O)[nH]c4c(c3n2)CN(Cc2ccccc2)CC4)c1
pKi [5]: 8.64 | pEC50 [7]: 7.09 | pEC50 [8]: 6.57

CCOC(=O)N1CCc2nc(O)n3cc(-c4ccccc4F)nc3c2C1
pKi [5]: 7.19
